EBNA-1 inh: EBNA-1 DNA-binding inhibitors, primary screen, biochemical, fluorescence polarization; inhibition, % at 14.8 µM; 300,000 tested, 0.34% active; in the data active = inhibition above about 28%
FID counter: compounds displacing fluorescent DNA intercalator, primary screen, artefact control for HCV NS3 helicase inhibitor project, biochemical, FID fluorescence; DNA fluorescent intercalator displacement; inhibition, % at 7.9 µM; 290,000 tested, 0.17% active; in the data active = inhibition above about 37%;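 also: 0% = vehicle and 100% = reference compound; higher means more ethidium bromide displaced from hairpin DNA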
FGF22 binding: binders of human FGF22 protein, primary screen, FGF22 synaptogenesis inhibitor project, biophysical, thermal shift, single point. activity (Tm shift, normalised), % at 9.99 µM. recombinant FGF22 thermal shift, SYPRO orange fluorescence; percent of sucrose octasulfate shift, DMSO zero. AID 651658, 2012. 340,000 tested, 1.5% active;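 active = mean Tm shift, scaled 0 neutral to 100 positive control, at about 1.3% or above, every replicate too, limit read from the data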
Target sequence (Q9HCT0 whole entry, looked up): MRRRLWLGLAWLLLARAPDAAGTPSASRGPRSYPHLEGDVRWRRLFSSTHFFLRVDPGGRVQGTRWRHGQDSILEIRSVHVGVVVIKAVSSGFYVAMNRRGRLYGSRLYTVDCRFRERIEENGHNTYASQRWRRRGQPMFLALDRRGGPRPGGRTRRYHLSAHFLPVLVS
ZTA DNA inh: counter-screen for EBNA-1 inhibitors: inhibitors of Epstein-Barr virus ZTA | P03206 | 320,000 tested, 0.15% active | ZTA-DNA binding, fluorescence polarization | inhibition, % at 11 µM; in the data active = inhibition above about 33%
Target sequence (P03206 whole entry, looked up): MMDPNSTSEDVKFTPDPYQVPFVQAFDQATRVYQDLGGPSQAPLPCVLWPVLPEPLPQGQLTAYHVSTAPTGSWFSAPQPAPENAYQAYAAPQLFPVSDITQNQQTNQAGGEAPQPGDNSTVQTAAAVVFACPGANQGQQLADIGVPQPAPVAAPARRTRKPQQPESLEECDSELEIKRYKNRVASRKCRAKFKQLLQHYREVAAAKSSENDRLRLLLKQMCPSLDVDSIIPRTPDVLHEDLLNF
NS3 helicase inh: inhibitors of HCV NS3 helicase, primary screen, biochemical, Cy5 molecular beacon fluorescence; Hepatitis C virus NS3 helicase; NS3 helicase DNA unwinding; inhibition, % at 10.9 µM; 290,000 tested, 0.56% active; AID 1800, 2009;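 active = inhibition above the mean of all tested compounds plus 3 SD, set per campaign, cut at about 35% in these data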;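 also: 0% = DMSO wells and 100% = thioflavine S control wells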
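Measured by: Cy5 fluorescence, 0 and 60 min reads / Assay system: NS3 helicase fragment of HCV / Control set: low DMSO, high thioflavine S at 110 µM / Times: 1 h reaction at 25 °C, ATP-initiated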
GRIN3A LBD mod: binders of NR3A ligand-binding domain, primary screen, biophysical, differential scanning fluorimetry, uHTS; NR3A LBD differential scanning fluorimetry, Tm shift; 0% = protein alone, 100% = glycine-bound protein; Tm shift relative to glycine control, % at 25 µM; 340,000 tested, 2.5% active; AID 1259313, 2017;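 active = melting temperature shift of at least 10% of the positive control shift, at one fixed dose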
EBNA-1 inh conf: EBNA-1 DNA-binding inhibitors, retest, confirmation, biochemical, fluorescence polarization, triplicate | shares compounds with EBNA-1 inh | Recombinant EBNA-1 DBD, Cy5-DNA fluorescence polarization | inhibition, % at 14.8 µM | 830 tested, 35% active | AID 2292, 2010;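 active = mean inhibition across replicates above a set limit taken from the earlier primary screen, cut at about 28% in these data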;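 also: plate controls were EBNA-1 protein with DMSO for no effect and wells lacking EBNA-1 for full effect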
ZTA DNA inh trip: EBV Zta DNA binding inhibitors, counter-screen for EBNA-1 inhibitor project, biochemical, fluorescence polarization, triplicate; AID 2328, 2010; inhibition, % at 11.1 µM; shares compounds with EBNA-1 inh; Zta-ZRE DNA binding, Cy5 fluorescence polarization; 830 tested, under 10 active;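 active = mean inhibition over triplicates above a set limit taken from the primary EBNA-1 screen, cut at about 37% in these data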;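 also: purified full length Zta protein with Cy5 labeled ZRE DNA probe; 0% = Zta with DMSO and 100% = wells lacking Zta protein; inhibitors lower polarization by freeing the labeled DNA probe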
* hit, by the source's call; · = not tested or not shown; + = active, no number; ! = repeats disagree. In the library only some 3.6% were active in any assay of this set; here they are far more common.

SMILES	EBNA-1 inh	FID counter	FGF22 binding	ZTA DNA inh	NS3 helicase inh	GRIN3A LBD mod	EBNA-1 inh conf	ZTA DNA inh trip
CC(C)NC(=O)N(C)C[C@H]1OCCCC[C@H](C)Oc2ccc(NS(=O)(=O)c3cn(C)cn3)cc2C(=O)N([C@H](C)CO)C[C@@H]1C	·	·	0	·	·	·	·	·
O=C(C[C@H]1CC[C@H](NC(=O)Nc2ccc3c(c2)OCO3)[C@H](CO)O1)NCc1ccc(F)cc1	·	·	0	·	·	·	·	·
O=C(CCc1ccccc1)Nc1ccncc1	0	2	·	6	-1	-13	·	·
CCOC(=O)c1c(C)[nH]c(C(=O)COC(=O)CCS(=O)(=O)c2ccc(C)cc2)c1C	39*	-25	0	1	-20	3	29*	6
COC(=O)c1ccc(Nc2cc(C)nc(-c3ccccc3O)n2)cc1	29*	3	·	-3	4	23*	0	-4
C[C@H](CO)N1C[C@H](C)[C@@H](CN(C)S(=O)(=O)c2ccc(F)cc2)Oc2ccc(NS(C)(=O)=O)cc2CC1=O	·	·	0	·	·	·	·	·
CNC(=O)C[C@@H]1CC[C@H]2[C@H](COc3ccc(NS(=O)(=O)c4ccccc4C)cc3C(=O)N2C)O1	·	·	0	·	·	·	·	·
O=C(NCC1CC1)[C@H]1[C@H](CO)[C@H]2Cn3c(ccc(-c4ccccc4)c3=O)[C@H]2N1Cc1cocn1	·	·	0	·	·	·	·	·
COc1ccc(-n2nnnc2SCC(=O)c2ccc3c(c2)OCCO3)cc1	28*	0	·	-7	0	-6	25	15
Cc1noc(C)c1S(=O)(=O)Nc1ccc2c(c1)C(=O)N([C@@H](C)CO)C[C@@H](C)[C@@H](CN(C)S(=O)(=O)c1ccc(F)cc1)O2	·	·	0	·	·	·	·	·
O=[N+]([O-])c1ccccc1N=Nc1ccc(O)cc1O	·	·	43	·	·	-3	·	·
Cc1ccc(OCc2nnc(NC(=O)c3ccco3)s2)c(C)c1	46*	0	·	3	-4	0	-2	-1
COc1ccc(-c2csc(NC(=S)NC(=O)c3ccc(S(=O)(=O)N(C)C)cc3)n2)cc1OC	46*	-21	0	15	-16	-14	59*	41*
Cc1cc2c(Nc3ccc(C(=O)O)cc3)ncnc2s1	97*	3	0	14	-1	0	-9	-12
COc1ccc(N2CCN(S(=O)(=O)c3ccc(C(=O)NCc4ccco4)cc3)CC2)cc1	38*	-1	·	-12	-4	28*	27	3
COCCn1c(Cc2ccccc2)nnc1SCC(=O)NC(C)C	87*	2	·	19	8	2	3	3
CC(C)NC(=O)N(C)C[C@@H]1Oc2cc(C#Cc3ccccn3)ccc2S(=O)(=O)N([C@@H](C)CO)C[C@@H]1C	·	·	-1	·	·	·	·	·
COc1cc(OC)cc(C(=O)NNC(=O)c2ccccn2)c1	3	-1	0	4	-3	-1	·	·
O=S(=O)(Nc1nc(-c2ccccc2)cs1)c1cc(Cl)ccc1Cl	31*	-39	0	21	33	4	10	8
O=C(COC(=O)c1cc(Br)ccc1O)Nc1ccc2c(c1)OCCO2	49*	·	0	6	·	-4	22	1
COC(=O)COc1ccc(/C=N/NC(=O)c2ccc(N(Cc3ccccc3)S(C)(=O)=O)cc2)cc1	67*	-35	0	-20	-10	1	16	0
COc1ccc(CNC(=O)C[C@H]2CC[C@H](NC(=O)c3cccc(F)c3)[C@@H](CO)O2)cc1	·	·	0	·	·	·	·	·
COc1ccc(NC(=O)N(C)C[C@@H]2Oc3c(NC(=O)Nc4ccc(F)cc4)cccc3C(=O)N([C@@H](C)CO)C[C@H]2C)cc1	·	·	0	·	·	·	·	·
Cc1cccc(NC(=O)CSc2ccc(-c3cccs3)nn2)c1C	29*	-8	·	10	-13	1	16	3
CN(Cc1cc(=O)n2ccsc2n1)C1CCCCC1	-14	-5	0	-15	6	-2	·	·
SMILES	EBNA-1 inh	FID counter	FGF22 binding	ZTA DNA inh	NS3 helicase inh	GRIN3A LBD mod	EBNA-1 inh conf	ZTA DNA inh trip
Cc1cc(C(=O)Nc2ccc(S(=O)(=O)N3CCCC3)cc2)cs1	-4	-10	·	4	-2	1	·	·
C/C=C/c1cnc2c(c1)C(=O)N([C@@H](C)CO)C[C@H](C)[C@H](CN(C)Cc1ccc(F)cc1)O2	·	·	0	·	·	·	·	·
CCN(CC)c1ccc(/C=C(\C#N)c2ccccn2)cc1	11	-8	·	1	-15	4	·	·
Cc1noc(C)c1S(=O)(=O)Nc1ccc2c(c1)C(=O)N([C@H](C)CO)C[C@H](C)[C@H](CN(C)S(=O)(=O)c1cccs1)OCCCC[C@@H](C)O2	·	·	0	·	·	·	·	·
Cc1ccc(NC(=O)CSc2ccc(-c3ccc4c(c3)OCO4)nn2)cc1F	52*	1	·	-10	-4	-3	68*	1
CCCOC(=O)c1cccc(NC(=O)COc2ccc([N+](=O)[O-])cc2)c1	109*	-3	0	4	-5	-5	7	4
CC1Oc2ccccc2N(CC(=O)Nc2ccc3c(c2)OCO3)C1=O (configuration not stated)	11	-5	·	10	4	0	·	·
COc1cc(C(=O)NCCC(C)C)ccc1OCc1ccc(Cl)cc1Cl	5	-2	·	4	-3	-2	·	·
CN(C)c1cc[n+](/C(C(=S)Nc2ccc(SC(F)F)cc2)=C(/[O-])c2ccccc2)cc1	58*	5	0	0	-8	0	43*	-10
O=C(Nc1cccc(C(F)(F)F)c1)c1ccc2nc(-c3ccco3)c(-c3ccco3)nc2c1	68*	-11	·	-21	23	-4	4	8
CCCC(=O)Nc1ccc2c(c1)C(=O)N(C)[C@H]1CC[C@@H](CC(=O)O)O[C@@H]1CO2	·	·	-1	·	·	·	·	·
CO[C@@H]1CN(C)C(=O)c2ccc(NC(=O)C3CC3)cc2OC[C@H](C)N(Cc2cccnc2)C[C@@H]1C	·	·	0	·	·	·	·	·
Cc1ccc2c(c1)nnn2C1CCN(S(=O)(=O)c2ccc(C(=O)NC3CCCC3)cc2)CC1	35*	-14	·	17	4	1	36*	5
C[C@@H]1CN([C@H](C)CO)S(=O)(=O)c2ccc(-c3cccnc3)cc2O[C@H]1CN(C)C	·	·	0	·	·	·	·	·

Screening results from PubChem BioAssay.
